Test results reported in ChEMBL document CHEMBL3792308, “Synthesis and Evaluation of 2,6-Modified Purine 2'-C-Methyl Ribonucleosides as Inhibitors of HCV Replication” (ACS Med Chem Lett, 2016).
Active and inactive are the calls of the source. The rule behind the calls is not given here.

Experiments:
Hepatitis C virus = test: Antiviral activity against HCV infected in HuH7 Clone B cells assessed as inhibition of viral replication after 5 days by RT-PCR method; assay type: functional, organism-based, Hepacivirus hominis; details: 120 h
Procedure, shortened: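 Huh7 cells carrying a subgenomic HCV replicon; HCV RNA extracted and amplified to measure replication inhibition. Tested up to 10 μM, and EC50 and EC90 are reported.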

[1] = Cytotoxicity against human PBMC after 6 days by trypan blue exclusion assay; assay type: cell-based; details: PBMC (peripheral blood mononuclear cells)
[2] = Cytotoxicity against human CEM cells after 6 days by trypan blue exclusion assay; assay type: cell-based; details: CEM (CCRF-CEM) cells
[3] = Cytotoxicity against African green monkey Vero cells after 3 days by hemocytometry; assay type: cell-based; details: chlorocebus sabaeus
[4] = Cytotoxicity against human HuH7 cells infected with HCV assessed as reduction in cellular rRNA level after 96 hrs by qRT-PCR analysis; assay type: cell-based, Huh-7
Procedure, shortened: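 Huh7 toxicity was read in the same wells as the replicon assay, by extracting and amplifying cellular rRNA alongside HCV RNA.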

[5] = Drug metabolism in human HuH7 cells assessed as 2'-beta-C-methylguanosine-5'-triphosphate formation at 50 uM after 4 hrs by LC-MS/MS analysis; assay type: ADME, cell-based; details: huh-7, 4 h
Procedure, shortened: (§1)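 Huh7 cells incubated with 50 μM compound for 4 h at 37 °C, then washed with phosphate-buffered saline. Intracellular metabolites extracted with 70% ice-cold methanol in water and identified by LC–MS/MS, with nucleoside mono-, di- and triphosphate levels quantified.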

[6] = Drug metabolism in human HuH7 cells assessed as nucleoside monophosphate derivative formation at 50 uM after 4 hrs by LC-MS/MS analysis; assay type: ADME, cell-based; details: huh-7, 4 h; procedure, shortened: as §1
[7] = Drug metabolism in human HuH7 cells assessed as nucleoside diphosphate derivative formation at 50 uM after 4 hrs by LC-MS/MS analysis; assay type: ADME, cell-based; details: huh-7, 4 h; procedure, shortened: as §1
[8] = Drug metabolism in human HuH7 cells assessed as nucleoside triphosphate derivative formation at 50 uM after 4 hrs by LC-MS/MS analysis; assay type: ADME, cell-based; details: huh-7, 4 h; procedure, shortened: as §1
[9] = Drug metabolism in human HuH7 cells assessed as formation of ((2R,3R,4R,5R)-5-(6-amino-2-fluoro-9H-purin-9-yl)-3,4-dihydroxy-4-methyltetrahydrofuran-2-yl)methyl tetrahydro triphosphate at 50 uM after 4 hrs by LC-MS/MS analysis; assay type: ADME, cell-based; details: huh-7, 4 h; procedure, shortened: as §1
[10] = Inhibition of HCV C-terminal his-tagged NS5B delta21 RNA dependent RNA polymerase assessed as inhibition of full-length 20mer RNA product formation after 120 mins by PAGE method in presence of 32P-radiolabeled GpG primer; set-up: species or system Hepacivirus hominis
Procedure, shortened: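 HCV NS5B polymerase RNA synthesis on a 20mer RNA template, run with increasing triphosphate concentrations up to 100 μM. Products resolved to follow incorporation and pausing sites opposite template uridines.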

Homo sapiens = species on record: Homo sapiens; test: Inhibition of host RNA polymerase 2 (unknown origin) up to 100 uM
Procedure, shortened: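 Host RNA polymerase II was tested with nucleoside triphosphate up to 100 μM. α-Amanitin served as the positive control.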

[11] = target: DNA-directed RNA polymerase, mitochondrial (Homo sapiens) (UniProt O00411); test: Activity at human mitochondrial RNA polymerase assessed as compound incorporation into RNA up to 100 uM relative to ATP
Procedure, shortened: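 Human mitochondrial RNA polymerase (POLRMT) incorporation of nucleoside triphosphate, tested up to 100 μM and expressed as percent incorporation normalized to ATP.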

[12] = Drug level in human HuH7 cells treated with (2R,3R,4R,5R)-2-(6-amino-2-fluoro-9H-purin-9-yl)-5-(hydroxymethyl)-3-methyltetrahydrofuran-3,4-diol at 50 uM after 4 hrs by LC-MS/MS analysis; assay type: ADME, cell-based; details: huh-7, 4 h; procedure, shortened: as §1
[13] = Drug level in human HuH7 cells treated with Ethyl((((2R,3R,4R,5R)-5-(6-amino-2-fluoro-9H-purin-9-yl)-3,4-dihydroxy-4-methyltetrahydrofuran-2-yl)methoxy)(phenoxy)phosphoryl)-L-alaninate at 50 uM after 4 hrs by LC-MS/MS analysis; assay type: ADME, cell-based; details: huh-7, 4 h; procedure, shortened: as §1
[14] = Drug level in human HuH7 cells treated with 2-Amino-6-[N-(t-butyloxycarbonyl)aminoxy]-9H-(2'-C-methyl-beta-D-ribofuranosyl)-purine at 50 uM after 4 hrs by LC-MS/MS analysis; assay type: ADME, cell-based; details: huh-7, 4 h; procedure, shortened: as §1
[15] = Drug level in human HuH7 cells treated with Ethyl((((2R,3S,4R,5R)-5-(2-amino-6-(((tert-butoxycarbonyl)amino)oxy)-9H-purin-9-yl)-3,4-dihydroxy-4-methyltetrahydrofuran-2-yl)methoxy)(phenoxy)phosphoryl)-Lalaninate at 50 uM after 4 hrs by LC-MS/MS analysis; assay type: ADME, cell-based; details: huh-7, 4 h; procedure, shortened: as §1
[16] = Inhibition of host RNA polymerase 2 (unknown origin); set-up: species or system Homo sapiens
Procedure, shortened: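 Host RNA polymerase II inhibition assay with the nucleoside triphosphate tested at concentrations up to 100 μM. α-Amanitin was included as the positive control.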

Chain of DNA-directed RNA polymerase, mitochondrial (Homo sapiens) (O00411 whole entry): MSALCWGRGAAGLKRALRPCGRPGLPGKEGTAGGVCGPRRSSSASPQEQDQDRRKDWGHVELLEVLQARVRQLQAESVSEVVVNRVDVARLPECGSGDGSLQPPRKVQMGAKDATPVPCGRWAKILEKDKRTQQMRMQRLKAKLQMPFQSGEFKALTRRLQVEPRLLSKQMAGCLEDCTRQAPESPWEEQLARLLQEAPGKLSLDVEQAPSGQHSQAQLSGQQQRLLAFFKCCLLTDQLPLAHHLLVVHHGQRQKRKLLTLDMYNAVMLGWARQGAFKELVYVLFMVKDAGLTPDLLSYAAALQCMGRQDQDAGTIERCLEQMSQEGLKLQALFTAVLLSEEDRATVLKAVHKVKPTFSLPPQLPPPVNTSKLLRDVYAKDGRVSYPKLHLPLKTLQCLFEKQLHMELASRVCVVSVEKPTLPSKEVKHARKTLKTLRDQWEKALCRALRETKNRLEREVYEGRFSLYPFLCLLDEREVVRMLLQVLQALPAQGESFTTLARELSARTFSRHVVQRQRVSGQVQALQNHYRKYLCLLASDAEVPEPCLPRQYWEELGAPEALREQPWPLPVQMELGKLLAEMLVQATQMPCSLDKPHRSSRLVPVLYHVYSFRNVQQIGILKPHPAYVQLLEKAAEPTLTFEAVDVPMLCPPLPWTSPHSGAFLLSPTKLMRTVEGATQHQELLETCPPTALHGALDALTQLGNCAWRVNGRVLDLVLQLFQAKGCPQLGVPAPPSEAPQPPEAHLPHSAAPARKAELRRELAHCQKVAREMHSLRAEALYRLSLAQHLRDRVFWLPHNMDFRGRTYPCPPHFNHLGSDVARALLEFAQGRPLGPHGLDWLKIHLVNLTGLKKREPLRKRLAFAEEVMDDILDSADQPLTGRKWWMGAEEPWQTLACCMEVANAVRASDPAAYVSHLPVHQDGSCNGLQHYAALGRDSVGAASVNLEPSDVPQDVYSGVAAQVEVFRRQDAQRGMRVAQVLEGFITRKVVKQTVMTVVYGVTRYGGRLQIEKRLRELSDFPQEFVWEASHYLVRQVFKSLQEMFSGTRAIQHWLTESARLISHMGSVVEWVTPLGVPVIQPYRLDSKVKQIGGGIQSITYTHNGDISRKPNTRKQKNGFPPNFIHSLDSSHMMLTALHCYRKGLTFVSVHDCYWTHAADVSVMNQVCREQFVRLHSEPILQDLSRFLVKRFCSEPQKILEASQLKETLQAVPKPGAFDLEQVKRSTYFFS

| SMILES | EC50 (Hepatitis C virus) [µM] | EC90 (Hepatitis C virus) [µM] | CC50 at 144 h [1] [µM] | CC50 at 144 h [2] [µM] | CC50 at 72 h [3] [µM] | CC50 at 96 h [4] [µM] | other results |
| --- | --- | --- | --- | --- | --- | --- | --- |
| CCOC(=O)[C@H](C)NP(=O)(OC[C@H]1O[C@@H](n2cnc3c(ONC(=O)OC(C)(C)C)nc(N)nc32)[C@](C)(O)[C@@H]1O)Oc1ccccc1 (some centres not stated) | 0.3 | 0.9 | > 100 | 39 | > 100 | > 10 | Drug metabolism [5]: metabolite_detected |
| CCOC(=O)[C@H](C)NP(=O)(OC[C@H]1O[C@@H](n2cnc3c(N)nc(N=[N+]=[N-])nc32)[C@](C)(O)[C@@H]1O)Oc1ccccc1 (some centres not stated) | 2.3 | 3 | > 100 | > 100 | > 100 | > 10 | Drug metabolism [6]: metabolite_detected; Drug metabolism [7]: metabolite_detected; Drug metabolism [8]: metabolite_detected |
| C[C@@]1(O)[C@H](O)[C@@H](CO)O[C@H]1n1cnc2c(N)nc(F)nc21 | > 10 | > 10 | > 100 | > 100 | > 100 | > 10 | Drug metabolism [9]: metabolite_detected |
| C[C@@]1(O)[C@H](O)[C@@H](COP(=O)(O)OP(=O)(O)OP(=O)(O)O)O[C@H]1n1cnc2c(N)nc(F)nc21 |  |  |  |  |  |  | Ki [10]: 32 µM; inhibition (Homo sapiens): inactive; Activity [11]: 11%; Drug metabolism [12]: metabolite_detected; Drug metabolism [13]: metabolite_detected |
| CCOC(=O)[C@H](C)NP(=O)(OC[C@H]1O[C@@H](n2cnc3c(N)nc(F)nc32)[C@](C)(O)[C@@H]1O)Oc1ccccc1 (some centres not stated) | 2.7 | 8.3 | > 100 | > 100 | > 100 | > 10 | Drug metabolism [6]: metabolite_detected; Drug metabolism [7]: metabolite_detected; Drug metabolism [8]: metabolite_detected; Drug metabolism [9]: metabolite_detected |
| CCOC(=O)[C@H](C)NP(=O)(OC[C@H]1O[C@@H](n2cnc3c(N)nc(OC)nc32)[C@](C)(O)[C@@H]1O)Oc1ccccc1 (some centres not stated) | 1 | 2.8 | > 100 | > 100 | > 100 | > 10 | Drug metabolism [6]: metabolite_detected; Drug metabolism [7]: metabolite_detected; Drug metabolism [8]: metabolite_detected |
| CC(C)(C)OC(=O)NOc1nc(N)nc2c1ncn2[C@@H]1O[C@H](CO)[C@@H](O)[C@@]1(C)O | 0.9 | 8.4 | > 100 | > 100 | > 100 | > 10 | Drug metabolism [5]: metabolite_detected |
| C=C(OCC)c1nc(N)nc2c1ncn2[C@@H]1O[C@H](CO)[C@@H](O)[C@@]1(C)O | > 10 | > 10 | > 100 | > 100 | > 100 | > 10 |  |
| CCOC(=O)[C@H](C)NP(=O)(OC[C@H]1O[C@@H](n2cnc3c(N=[N+]=[N-])nc(N)nc32)[C@](C)(O)[C@@H]1O)Oc1ccccc1 (some centres not stated) | 2.4 | 7.7 | > 100 | > 100 | > 100 | > 10 |  |
| C[C@@]1(O)[C@H](O)[C@@H](CO)O[C@H]1n1cnc2c(ONC(=O)OCc3ccccc3)nc(N)nc21 | 2.4 | 8 | > 100 | > 100 | > 100 | > 10 |  |
| CCOC(=O)[C@H](C)NP(=O)(OC[C@H]1O[C@@H](n2cnc3c(N)nc(ONC(=O)OCc4ccccc4)nc32)[C@](C)(O)[C@@H]1O)Oc1ccccc1 (some centres not stated) | 4.8 | 10 | > 100 | > 100 | > 100 | > 33 |  |
| C[C@@]1(O)[C@H](O)[C@@H](COP(=O)(O)OP(=O)(O)OP(=O)(O)O)O[C@H]1n1cnc2c(=O)[nH]c(N)nc21 [INX-09114] |  |  |  |  |  |  | Drug metabolism [14]: metabolite_detected; Drug metabolism [15]: metabolite_detected |
| C[C@@]1(O)[C@H](O)[C@@H](CO)O[C@H]1n1cnc2c(N)nc(N=[N+]=[N-])nc21 | > 10 | > 10 | > 100 | > 100 | > 100 | > 10 |  |
| CC[C@H](C)[C@@H]1NC(=O)CNC(=O)[C@@H]2Cc3c([nH]c4cc(O)ccc34)[S+]([O-])C[C@H](NC(=O)CNC1=O)C(=O)N[C@@H](CC(N)=O)C(=O)N1C[C@H](O)C[C@H]1C(=O)N[C@@H]([C@@H](C)[C@@H](O)CO)C(=O)N2 (some centres not stated) |  |  |  |  |  |  | IC50 [16]: 0.0025 µM |
| C[C@@]1(O)[C@H](O)[C@@H](CO)O[C@H]1n1cnc2c(N)nc(ONC(=O)OCc3ccccc3)nc21 | > 10 | > 10 | > 100 | > 100 | > 100 | > 10 |  |
| CCOC(=O)[C@H](C)NP(=O)(OC[C@H]1O[C@@H](n2cnc3c(N)nc(NOC)nc32)[C@](C)(O)[C@@H]1O)Oc1ccccc1 (some centres not stated) | > 10 | > 10 | > 100 | > 100 | 18 | > 10 |  |
| C[C@@]1(O)[C@H](O)[C@@H](CO)O[C@H]1n1cnc2c(N)nc(Cl)nc21 | > 10 | > 10 | > 100 | > 100 | > 100 | > 10 |  |
| C[C@@]1(O)[C@H](O)[C@@H](CO)O[C@H]1n1cnc2c(N)nc(O)nc21 | > 10 | > 10 | > 100 | > 100 | > 100 | > 10 |  |
| CONc1nc(N)c2ncn([C@@H]3O[C@H](CO)[C@@H](O)[C@@]3(C)O)c2n1 | > 10 | > 10 | > 100 | > 100 | > 100 | > 10 |  |
